Source: ChEMBL document CHEMBL1139058, “Synthesis, in vitro and in silico evaluation of l-tyrosine containing PPARalpha/gamma dual agonists” (2007)

What was measured:
[1] = biological target: T1, Peroxisome proliferator-activated receptor alpha (Homo sapiens) (UniProt Q07869); experiment: Agonist activity at human PPARalpha in HEK293T cells at 50 uM by GAL4 transactivation assay relative to WY-14643; assay type: functional, cell-based; settings: HEK-293T
T1 sequence (whole entry): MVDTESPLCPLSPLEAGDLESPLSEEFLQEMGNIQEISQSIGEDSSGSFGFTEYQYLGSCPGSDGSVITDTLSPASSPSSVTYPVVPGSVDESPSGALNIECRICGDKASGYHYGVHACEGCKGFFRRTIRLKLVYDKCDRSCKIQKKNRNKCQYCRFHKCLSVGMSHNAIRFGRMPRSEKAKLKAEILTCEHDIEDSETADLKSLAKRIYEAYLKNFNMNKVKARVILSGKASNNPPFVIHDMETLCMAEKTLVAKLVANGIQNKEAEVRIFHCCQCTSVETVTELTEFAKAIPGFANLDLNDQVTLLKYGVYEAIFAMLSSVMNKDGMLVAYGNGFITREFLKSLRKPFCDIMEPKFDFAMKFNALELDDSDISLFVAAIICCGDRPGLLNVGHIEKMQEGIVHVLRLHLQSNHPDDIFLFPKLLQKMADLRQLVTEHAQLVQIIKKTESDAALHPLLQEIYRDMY
Procedure, shortened: (§1)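 HEK 293T cells grown in DMEM-10% FBS at 37 °C, 5% CO2, then plated at 50–60% confluence in DMEM with 10% delipidated FBS one day before Superfect transfection. Reagent removed after 3 h. At 42 h post-transfection, cells moved to phenol red-free DMEM-DFBS and treated 18 h with compound or vehicle. Cells lysed, luciferase measured, expressed as fold activation over untreated cells.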

[2] = Agonist activity at human PPARgamma 1 in HEK293T cells at 50 uM by GAL4 transactivation assay relative to rosiglitazone; assay type: functional, HEK-293T; procedure, shortened: as §1

| Compound | Activity [1] | Activity [2] |
| --- | --- | --- |
| O=C(C1=C(N[C@@H](Cc2ccc(OCCn3c4ccccc4c4ccccc43)cc2)C(=O)O)CCCC1)c1ccccc1 | 1 | 8.4 |
| COC(=O)[C@H](Cc1ccc(OCCn2c3ccccc3c3ccccc32)cc1)NC1=C(C(=O)c2ccccc2)CCCC1 | 0.5 | 3 |
| C/C(=C/C(=O)c1ccccc1)N[C@@H](Cc1ccc(OCCOc2ccc3c(c2)[nH]c2ccccc23)cc1)C(=O)O | 2 | 4.2 |
| COC(=O)[C@H](Cc1ccc(OCCOc2cccc3[nH]c4ccccc4c23)cc1)NC1=C(C(=O)c2ccccc2)CCCC1 | 1.4 | 4.7 |
| C/C(=C/C(=O)c1ccccc1)N[C@@H](Cc1ccc(OCCOc2cc(C(F)(F)F)nc3c(C(F)(F)F)cccc23)cc1)C(=O)O | 1.1 | 2.3 |
| C/C(=C/C(=O)c1ccccc1)N[C@@H](Cc1ccc(OCCn2c3ccccc3c3ccccc32)cc1)C(=O)O | 1.4 | 1.7 |
| COC(=O)[C@H](Cc1ccc(OCCn2c3ccccc3c3ccccc32)cc1)N/C(C)=C\C(=O)c1ccccc1 | 1.2 | 1.9 |
| COC(=O)[C@H](Cc1ccc(OCCOc2ccc3c(c2)[nH]c2ccccc23)cc1)N/C(C)=C\C(=O)c1ccccc1 | 1.9 | 1.8 |
| O=C(C1=C(N[C@@H](Cc2ccc(OCCOc3cccc4[nH]c5ccccc5c34)cc2)C(=O)O)CCCC1)c1ccccc1 | 1.2 | 11.2 |
| C/C(=C/C(=O)c1ccccc1)N[C@@H](Cc1ccc(OCCOc2cccc3[nH]c4ccccc4c23)cc1)C(=O)O | 4.6 | 48.2 |
| C/C(=C/C(=O)c1ccccc1)N[C@@H](Cc1ccc(OCCCOc2cccc3[nH]c4ccccc4c23)cc1)C(=O)O | 5.1 | 15.1 |
| C/C(=C/C(=O)c1ccccc1)N[C@@H](Cc1ccc(OCCc2ccc(C(F)(F)F)cc2)cc1)C(=O)O | 0.3 | 0.7 |
| C/C(=C/C(=O)c1ccccc1)N[C@@H](Cc1ccc(OCCOc2ccc(C(=O)c3ccc(Cl)cc3)cc2)cc1)C(=O)O | 2.8 | 22.6 |
